Test results from ChEMBL document CHEMBL1124995, “Synthesis and pharmacology of the enantiomers of cis-7-hydroxy-3-methyl-2-(dipropylamino)tetralin” (J Med Chem, 1990).

What was measured:
Rattus norvegicus [1] = assay: In vivo effect of DOPA accumulation in nonpretreated rat striatum at the dose of 50 umol/kg, sc ip; assay type: functional
Outline: (§1)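 Untreated rats given test drug 50 μmol/kg sc 65 min before death, and NSD 1015 (decarboxylase inhibitor) 100 mg/kg ip 30 min before death. DOPA and 5-HTP in limbic, striatal and cortical regions measured by HPLC with electrochemical detection. Values are % of saline controls, mean ± SEM, n = 4. ANOVA with Fisher's test.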

Rattus norvegicus [2] = assay: Effect of locomotor activity in nonpretreated rats at the dose of 50.0uM/Kg, sc; assay type: functional
Outline: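 Untreated rats given test drug sc 5 min before the session. Photocell motility boxes recorded accumulated counts over 30 min, with gross behaviour observed. Activity expressed as % of saline controls, mean ± SEM. ANOVA with Fisher's test.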

D(2) dopamine receptor [3] = target: T1, D(2) dopamine receptor (Bos taurus, UniProt P20288); assay: Binding affinity of [3H]spiroperidol to striatal Dopamine receptor D2 binding sites
T1 sequence (P20288 whole entry): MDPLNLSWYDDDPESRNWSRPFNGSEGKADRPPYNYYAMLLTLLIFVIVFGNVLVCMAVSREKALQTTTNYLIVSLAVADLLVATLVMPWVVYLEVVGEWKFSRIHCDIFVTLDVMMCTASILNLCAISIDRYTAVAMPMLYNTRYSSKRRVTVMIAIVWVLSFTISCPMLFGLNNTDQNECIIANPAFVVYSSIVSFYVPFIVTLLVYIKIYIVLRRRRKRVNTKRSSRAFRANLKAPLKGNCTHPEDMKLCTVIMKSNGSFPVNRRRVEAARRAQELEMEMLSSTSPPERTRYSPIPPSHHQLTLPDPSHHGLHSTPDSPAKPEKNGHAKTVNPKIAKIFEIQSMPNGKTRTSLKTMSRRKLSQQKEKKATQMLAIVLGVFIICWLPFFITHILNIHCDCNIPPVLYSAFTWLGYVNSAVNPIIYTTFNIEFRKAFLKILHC
Outline: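 Calf striatal membranes, 1.5–2 mg/tube. Competition with [3H]spiroperidol (100 μL of 10 nM added to 1 mL) in Tris-HCl buffer with EDTA, NaCl, KCl, CaCl2, MgCl2, pH 7.2, run in triplicate. Incubated 40 min at 37 °C. Nonspecific binding with 1 μM (+)-butaclamol. GF/B filtration, scintillation counting; pIC50 as mean ± SEM.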

Rattus norvegicus [4] = assay: In vivo effect of 5-HTP accumulation in nonpretreated rat striatum at the dose of 50 umol/kg, sc; assay type: functional; outline: as §1
Rattus norvegicus [5] = assay: In vivo effect of DOPA accumulation in nonpretreated rat limbic system at the dose of 50 umol/kg, sc ip; assay type: functional; outline: as §1
Rattus norvegicus [6] = assay: In vivo effect of 5-HTP accumulation in nonpretreated rat limbic system at the dose of 50 umol/kg, sc; assay type: functional; outline: as §1
D(2) dopamine receptor [7] = target: T1, D(2) dopamine receptor; assay: Binding affinity of [3H]NPA to striatal Dopamine receptor D2
Outline: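 Calf striatal membranes (homogenised in Tris salt buffer pH 7.4, preincubated 30 min at 35 °C, washed), 1.5–2 mg/tube. Competition with [3H]NPA (100 μL of 5 nM added to 1 mL) in 50 mM Tris-HCl, 1 mM EDTA, 4 mM MgCl2, 0.01% ascorbic acid, pH 7.2. Incubated 45 min at 25 °C. Nonspecific binding with 1 μM (+)-butaclamol. Filtration, scintillation counting; pIC50 as mean ± SEM.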

Rattus norvegicus [8] = assay: Effect of locomotor activity in reserpine pretreated rats at the dose of 50.0uM/Kg, sc ip after count of 30 minute; assay type: functional
Outline: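 Rats given reserpine 5 mg/kg sc 18 h beforehand, then test drug sc immediately before the session. Photocell motility counts accumulated over 30 min, mean ± SEM, n = 3-4. In one arm haloperidol 0.3 mg/kg sc was given 30 min before drug. ANOVA with Fisher's test against controls.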

Rattus norvegicus [9] = assay: In vivo effect of DOPA accumulation in nonpretreated rat cortex at the dose of 50 umol/kg, sc ip; assay type: functional; outline: as §1
Rattus norvegicus [10] = assay: In vivo effect of 5-HTP accumulation in nonpretreated rat cortex at the dose of 50 umol/kg, sc; assay type: functional; outline: as §1
Rattus norvegicus [11] = assay: Effect of locomotor activity in reserpine pretreated rats at the dose of 25.0uM/Kg, sc ip after count of 30 minute; assay type: functional
Outline: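 Reserpine 5 mg/kg sc given 18 h before; test drug sc immediately before session; haloperidol 0.3 mg/kg sc injected 30 min before test drug. Photocell motility boxes, accumulated counts over 30 min, with gross behaviour observed through mirror; mean ± SEM, n = 3-4; Anova with Fischer's test versus saline controls. Injection volume 5 mL/kg, near-neutral pH.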

| SMILES | Control (Rattus norvegicus [1]) [%] | Activity (Rattus norvegicus [2]) [µM/kg] | IC50 (D(2) dopamine receptor [3]) [µM] | Control (Rattus norvegicus [4]) [%] | Control (Rattus norvegicus [5]) [%] | Control (Rattus norvegicus [6]) [%] | IC50 (D(2) dopamine receptor [7]) [µM] | Activity (Rattus norvegicus [8]) [µM/kg] | Control (Rattus norvegicus [9]) [%] | Control (Rattus norvegicus [10]) [%] | Activity (Rattus norvegicus [11]) [counts/30 min] |
| --- | --- | --- | --- | --- | --- | --- | --- | --- | --- | --- | --- |
| CCCN(CCC)[C@@H]1Cc2cc(O)ccc2C[C@H]1C (racemic) | 247 | 147 | 26.9 | 117 | 146 | 136 | 1.02 | 331 | 217 | 147 |  |
| O=C(CCCN1CCC(O)(c2ccc(Cl)cc2)CC1)c1ccc(F)cc1 [HALOPERIDOL] |  |  |  |  |  |  |  |  |  |  | 573 |
